Laboratory results taken from ChEMBL document CHEMBL3392964, “Design, synthesis, and evaluation of novel imidazo[1,2-a][1,3,5]triazines and their derivatives as focal adhesion kinase inhibitors with antitumor activity” (J Med Chem, 2015).
Activity calls are given as the source filed them. No cut-off for these calls is given here.

Assays:
[1] = target: T1, Focal adhesion kinase 1 (Homo sapiens, UniProt Q05397); assay: Inhibition of FAK phosphorylation at tyrosine 397 in human PC3 cells after 48 hrs by FACEFAK ELISA; format: cell-based; details: PC-3
Procedure, shortened: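 Cells in DMEM with 10% FBS, 3 × 10^3 per well, treated 48 h at 0.1, 1 and 10 μM. Fixed in 4% formaldehyde; antibodies to pTyr397-FAK or total FAK, HRP secondary, read at 450 nm. Crystal violet cell count at 595 nm. Phospho-FAK normalised to total FAK and cell number; fold decrease versus control, triplicate readings, three independent experiments.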
Target sequence in this assay (Q05397 2-1052 limits assumed): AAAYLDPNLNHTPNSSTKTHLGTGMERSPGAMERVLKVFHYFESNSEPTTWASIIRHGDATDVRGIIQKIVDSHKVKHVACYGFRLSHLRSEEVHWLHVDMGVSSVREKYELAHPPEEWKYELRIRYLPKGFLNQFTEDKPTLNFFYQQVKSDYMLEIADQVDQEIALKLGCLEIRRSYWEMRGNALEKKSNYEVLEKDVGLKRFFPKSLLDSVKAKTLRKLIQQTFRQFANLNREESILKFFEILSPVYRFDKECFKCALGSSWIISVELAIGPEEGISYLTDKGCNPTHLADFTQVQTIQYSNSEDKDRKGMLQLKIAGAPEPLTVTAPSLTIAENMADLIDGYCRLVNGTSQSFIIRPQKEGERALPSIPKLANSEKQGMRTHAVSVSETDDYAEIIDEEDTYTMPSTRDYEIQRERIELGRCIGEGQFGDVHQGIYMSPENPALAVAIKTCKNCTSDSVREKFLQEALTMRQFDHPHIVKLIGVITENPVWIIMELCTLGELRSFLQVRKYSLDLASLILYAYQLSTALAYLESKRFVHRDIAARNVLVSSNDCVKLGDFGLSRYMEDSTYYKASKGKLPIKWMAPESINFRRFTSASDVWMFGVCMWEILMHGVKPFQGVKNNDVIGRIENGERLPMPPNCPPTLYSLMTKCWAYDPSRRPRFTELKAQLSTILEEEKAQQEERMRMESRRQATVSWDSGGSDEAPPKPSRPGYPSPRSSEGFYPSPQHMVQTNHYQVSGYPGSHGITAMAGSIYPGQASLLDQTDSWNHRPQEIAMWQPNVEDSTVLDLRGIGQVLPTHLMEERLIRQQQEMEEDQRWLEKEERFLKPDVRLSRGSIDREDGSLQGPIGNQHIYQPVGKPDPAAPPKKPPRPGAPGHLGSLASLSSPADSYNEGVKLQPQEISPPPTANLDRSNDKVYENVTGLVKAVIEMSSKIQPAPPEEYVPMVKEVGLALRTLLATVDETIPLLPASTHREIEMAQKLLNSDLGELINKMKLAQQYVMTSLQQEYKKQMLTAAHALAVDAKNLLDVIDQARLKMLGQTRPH

[2] = Antiproliferative activity against human U87MG cells after 48 hrs by WST-1 assay; format: functional, cell-based, U-87MG ATCC; details: U-87 MG
Procedure, shortened: (§1)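 Exponentially growing cells in DMEM/10% FBS seeded at 5 × 10^3 per well, left overnight, then exposed 48 h to compounds diluted from DMSO; WST-1 added for 2 h, absorbance at 450 nm (reference 620 nm); viability as ratio to DMSO controls; three independent experiments, triplicate points; IC50 by nonlinear regression (log inhibitor vs normalized response, variable slope).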

[3] = Antiproliferative activity against human HCT116 cells after 48 hrs by WST-1 assay; format: functional, cell-based; details: HCT-116, 48 h; procedure, shortened: as §1
[4] = system: MDA-MB-231; assay: Antiproliferative activity against human MDA-MB-231 cells after 48 hrs by WST-1 assay; format: functional, cell-based; details: MDA-MB-231, 48 h; procedure, shortened: as §1
[5] = Antiproliferative activity against human PC3 cells after 48 hrs by WST-1 assay; format: functional, cell-based; details: PC-3, 48 h; procedure, shortened: as §1
[6] = (§2) Inhibition of colony formation in human U87MG cells after 2 weeks by crystal violet staining-based assay; format: functional, cell-based, U-87MG ATCC; details: U-87 MG, 336 h
Procedure, shortened: (§3)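 Seeding: 250 cells per well for HCT-116, 300 for U87MG, MDA-MB-231 and PC-3; incubated overnight, then exposed to a range of concentrations for 2 weeks. Fixed in 4% paraformaldehyde 30 min at room temperature, stained with 0.1% crystal violet. Colonies over 50 cells counted; colony formation rate calculated; IC50 by nonlinear regression.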

[7] = system: U-87MG ATCC; assay: as §2; format: functional, cell-based; procedure, shortened: as §3
[8] = (§4) Inhibition of colony formation in human HCT116 cells after 2 weeks by crystal violet staining-based assay; format: functional, cell-based; details: HCT-116, 336 h; procedure, shortened: as §3
[9] = system: HCT-116; assay: as §4; format: functional, cell-based; procedure, shortened: as §3
[10] = system: MDA-MB-231; assay: Inhibition of colony formation in human MDA-MB-231 cells after 2 weeks by crystal violet staining-based assay; format: functional, cell-based; procedure, shortened: as §3
[11] = (§5) Inhibition of colony formation in human PC3 cells after 2 weeks by crystal violet staining-based assay; format: functional, cell-based; details: PC-3, 336 h; procedure, shortened: as §3
[12] = system: PC-3; assay: as §5; format: functional, cell-based; procedure, shortened: as §3
[13] = system: U-87 MG; assay: Induction of apoptosis in human U87MG cells assessed as necrotic cells at 3 uM after 24 hrs by Annexin V-PE/7-AAD staining-based FACS analysis (reference value: 1.06%); format: functional, U-87MG ATCC
[14] = system: U-87 MG; assay: Induction of apoptosis in human U87MG cells assessed as viable cells at 3 uM after 24 hrs by Annexin V-PE/7-AAD staining-based FACS analysis (reference value: 96.7%); format: functional, U-87MG ATCC; details: read-out: Activity
[15] = system: HCT-116; assay: Induction of apoptosis in human HCT116 cells assessed as late apoptotic cells at 0.5 uM after 24 hrs by Annexin V-PE/7-AAD staining-based FACS analysis (reference value: 1.22%); format: functional
[16] = system: HCT-116; assay: Induction of apoptosis in human HCT116 cells assessed as necrotic cells at 0.5 uM after 24 hrs by Annexin V-PE/7-AAD staining-based FACS analysis (reference value: 0.885%); format: functional
[17] = system: HCT-116; assay: Induction of apoptosis in human HCT116 cells assessed as apoptotic cells at 0.5 uM after 24 hrs by Annexin V-PE/7-AAD staining-based FACS analysis relative to control; format: functional
[18] = target: T1, Focal adhesion kinase 1; assay: Inhibition of FAK (unknown origin) using ULight-poly GT as substrate after 1.6 hrs by TR-FRET assay
Target sequence in this assay (Q05397 whole entry): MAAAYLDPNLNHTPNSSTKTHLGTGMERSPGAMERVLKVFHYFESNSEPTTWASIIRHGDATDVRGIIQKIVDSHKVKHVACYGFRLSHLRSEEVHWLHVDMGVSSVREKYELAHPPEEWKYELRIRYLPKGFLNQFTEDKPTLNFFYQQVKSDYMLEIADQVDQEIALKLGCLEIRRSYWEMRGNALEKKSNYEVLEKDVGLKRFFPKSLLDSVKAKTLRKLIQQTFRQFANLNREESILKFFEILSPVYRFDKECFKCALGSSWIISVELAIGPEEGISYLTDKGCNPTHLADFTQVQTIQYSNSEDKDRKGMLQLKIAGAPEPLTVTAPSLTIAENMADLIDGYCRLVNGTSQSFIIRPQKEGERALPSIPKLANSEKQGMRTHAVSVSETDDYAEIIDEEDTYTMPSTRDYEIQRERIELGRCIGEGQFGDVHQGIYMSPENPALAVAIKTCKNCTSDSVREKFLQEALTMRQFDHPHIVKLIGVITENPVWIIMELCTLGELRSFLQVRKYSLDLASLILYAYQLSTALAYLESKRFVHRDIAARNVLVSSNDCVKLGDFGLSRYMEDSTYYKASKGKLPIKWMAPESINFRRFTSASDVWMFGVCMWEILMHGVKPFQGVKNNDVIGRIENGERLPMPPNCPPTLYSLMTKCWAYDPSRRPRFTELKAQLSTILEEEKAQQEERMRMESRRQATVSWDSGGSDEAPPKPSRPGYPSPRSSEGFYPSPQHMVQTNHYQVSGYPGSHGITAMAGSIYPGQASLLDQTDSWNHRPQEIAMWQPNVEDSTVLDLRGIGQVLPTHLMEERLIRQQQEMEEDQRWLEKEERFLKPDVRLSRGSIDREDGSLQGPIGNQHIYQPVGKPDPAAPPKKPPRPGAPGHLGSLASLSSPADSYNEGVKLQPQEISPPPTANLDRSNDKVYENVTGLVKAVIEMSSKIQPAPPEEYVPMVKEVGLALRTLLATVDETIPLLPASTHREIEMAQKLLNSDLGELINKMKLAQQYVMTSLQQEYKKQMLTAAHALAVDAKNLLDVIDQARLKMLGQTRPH

[19] = system: HCT-116; assay: Induction of apoptosis in human HCT116 cells at < 0.5 uM after 24 hrs by Annexin V-PE/7-AAD staining-based FACS analysis; format: functional, cell-based
[20] = Cell cycle arrest in human U87MG cells assessed as accumulation at G0/G1 phase at 3 uM after 24 hrs by propidium iodide staining-based flow cytometry (reference value: 61.7%); format: functional; details: U-87MG ATCC
Procedure, shortened: (§6)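 Cells plated at 10^5 per well, left overnight, then exposed 24 h to compound or vehicle; stained 15 min at 37 °C with propidium iodide/Triton buffer; DNA content by flow cytometry, phase distribution fitted by Dean–Jett–Fox; HCT-116 at 0.3–0.5 μM, U87-MG at 0.3–3 μM; significance by unpaired Student's t test; one representative experiment.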

[21] = Cell cycle arrest in human U87MG cells assessed as accumulation at G2/M phase at 3 uM after 24 hrs by propidium iodide staining-based flow cytometry (reference value: 20%); format: functional; details: U-87MG ATCC; procedure, shortened: as §6
[22] = Cell cycle arrest in human HCT116 cells assessed as accumulation at G0/G1 phase at 0.5 uM after 24 hrs by propidium iodide staining-based flow cytometry (reference value: 63.8%); format: functional; details: HCT-116; procedure, shortened: as §6
[23] = Cell cycle arrest in human HCT116 cells assessed as accumulation at S phase at 0.5 uM after 24 hrs by propidium iodide staining-based flow cytometry (reference value: 17.7%); format: functional; details: HCT-116; procedure, shortened: as §6
[24] = Cell cycle arrest in human U87MG cells at < 3 uM after 24 hrs by propidium iodide staining-based flow cytometry; format: functional; details: U-87MG ATCC; procedure, shortened: as §6
[25] = Cell cycle arrest in human U87MG cells assessed as accumulation at G2 phase at 3 uM after 24 hrs by propidium iodide staining-based flow cytometry relative to control; format: functional; details: U-87MG ATCC
Procedure, shortened: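 U87-MG cells plated at 10^5 per well, incubated overnight, then exposed to compound or vehicle control for 24 h. Cells stained with propidium iodide in PI/triton buffer for 15 min at 37 °C and analysed by flow cytometry. Cell-cycle phases were assigned by the Dean–Jett–Fox method. Significance was tested by unpaired Student's t test, and one representative experiment is shown.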

[26] = system: U-87 MG; assay: Reduction of cell adherence in human U87MG cells after 30 mins by toluidine blue staining-based […]; format: functional; details: U-87MG ATCC
Procedure, shortened: (§7)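 U87-MG cells grown in 10% serum, trypsinised, diluted to 100 000 cells/mL in 10% serum medium, then treated 30 min with compound or DMSO. 20 000 cells per well allowed to attach 1 h. Fixed in 4% paraformaldehyde 30 min, stained with 0.1% toluidine blue in 4% PFA 30 min, washed, OD read at 620 nm for attached cells.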

[27] = system: U-87 MG; assay: Reduction of cell adherence in human U87MG cells at 3 uM after 30 mins by toluidine blue staining-based […]; format: functional, U-87MG ATCC; parameters: scale not given: the % may be the effect or the level left; procedure, shortened: as §7
[28] = Antimigratory activity in human U87MG cells at 3 uM […] by transwell membrane assay; format: functional, U-87MG ATCC
[29] = system: U-87MG ATCC; assay: Antimigratory activity in human U87MG cells after 30 mins by boyden chamber assay; format: functional, cell-based
[30] = Antiinvasive activity in human U87MG cells after 24 hrs by matrigel assay; format: functional, U-87MG ATCC
Procedure, shortened: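 U-87MG pre-exposed 24 h to compound or DMSO in 3% FBS, then 4 × 10^4 cells seeded in upper chamber of impedance-based CIM-16 plate (8 μm pore membrane) coated with Matrigel/collagen; lower chamber 10% FBS; cell index monitored at 37 °C, 5% CO2 for 12 h; slope (1/h) over set interval, DMSO slope set to 100; duplicate wells, repeated twice.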

C=COC(=O)NCc1ccc(Nc2nc(Nc3ccccc3C(=O)NC)n3ccnc3n2)cc1
inhibition [1]: Dose-dependent effect | IC50 [2]: 2890 nM | IC50 [3]: 520 nM | IC50 [4]: 800 nM | IC50 [5]: 290 nM | IC50 [6]: 420 nM | inhibition [7]: Dose-dependent effect | IC50 [8]: 130 nM | inhibition [9]: Dose-dependent effect | inhibition [10]: Dose-dependent effect | IC50 ([10]; MDA-MB-231, 336 h): 140 nM | IC50 [11]: 630 nM | inhibition [12]: Dose-dependent effect | Activity [13]: 0.804% | viability at 3 µM [14]: 97.4% | Activity [15]: 16.1% | Activity [16]: 7.77% | Activity [17]: 25.9% | IC50 [18]: 50 nM | Activity [19]: Active | Activity [20]: 34.3% | Activity [21]: 58.8% | Activity [22]: 29.9% | Activity [23]: 11.6% | Activity [24]: Active | Ratio [25]: 2.9 | Activity [26]: Dose-dependent effect | Activity [27]: 50% | Activity [28]: 69.5% | Activity [29]: Dose-dependent effect | Activity [30]: 50%
